Screening data deposited in PubChem by several laboratories.
Ecoli WT expand: growth inhibitors of wild-type E. coli, primary screen, strain BW25113, expanded library, OD600; 98,000 tested, 0.15% active; growth inhibition, % at 100 µM; AID 710, 2007; OD600 absorbance;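 active = growth inhibition above about 50% at one test dose, limit read from the data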;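 note: growth measured after 20 h incubation at 37 °C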
CYP2C9 inh: blockers of cytochrome P450 2C9 activity – biochemical, luminescence, ADME assay, primary screen; inhibition, % at 5 µM; CYP2C9 Supersomes, luciferin-H conversion; 96,000 tested, 20% active; P11712;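 active = blocking of liver enzyme CYP2C9 beyond about 50% at 5 µM, limit read from the data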
Target sequence (P11712 whole entry, looked up): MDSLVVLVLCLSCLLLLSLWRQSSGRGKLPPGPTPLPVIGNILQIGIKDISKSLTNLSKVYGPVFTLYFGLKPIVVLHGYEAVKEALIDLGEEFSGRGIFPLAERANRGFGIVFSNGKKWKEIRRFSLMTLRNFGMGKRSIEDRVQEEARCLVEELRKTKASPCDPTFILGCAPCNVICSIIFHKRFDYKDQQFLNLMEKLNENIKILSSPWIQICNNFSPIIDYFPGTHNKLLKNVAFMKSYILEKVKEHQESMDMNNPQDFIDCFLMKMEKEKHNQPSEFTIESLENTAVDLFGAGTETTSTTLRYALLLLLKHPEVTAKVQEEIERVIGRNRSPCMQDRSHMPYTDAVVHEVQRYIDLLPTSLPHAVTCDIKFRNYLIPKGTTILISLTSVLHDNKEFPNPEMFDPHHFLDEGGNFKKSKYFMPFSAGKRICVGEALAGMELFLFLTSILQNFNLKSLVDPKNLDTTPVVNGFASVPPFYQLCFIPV
Ecoli tolC: growth inhibitors of E. coli tolC mutant, primary screen, strain BW25113 ΔtolC::kan, 384-well | OD615 | growth inhibition, % at 10 µM (by protocol) | 65,000 tested, 2.2% active | AID 573, 2007;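 active = growth inhibition at or above a cutoff equal to the mean over every tested compound plus 3 SD, cut at about 60% in these data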;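 note: growth measured after 20 h incubation at 37 °C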
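Doses: one dose of 10 µM final / Material: E. coli BW25113 ΔtolC::kan, tolC deletion mutant strain / Buffer or medium: LB with kanamycin 50 µg/mL / Evaluation: percent growth inhibition / Detection: optical density read at 615 nm / Incubation: 37 °C, 20 h exposure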
CYP2C19 act: human CYP2C19 activators, primary screen, biochemical, luminescence | 96,000 tested, under 10 active | recombinant CYP2C19, luciferin-H EGE luminescence; stronger effect = higher value; 0 = fully inhibited enzyme, 1 = untreated enzyme | Cytochrome P450 2C19 (Homo sapiens), P33261 | activation factor at 5 µM;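 active = activation factor of at least 2 at 5 µM in the primary screen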
CYP2C9 activ: human CYP2C9 activators, primary screen, biochemical, luminescence. activation factor at 5 µM. 96,000 tested, 1.4% active. recombinant CYP2C9, luciferin-H conversion; stronger effect = higher value; factor 1 = untreated enzyme, 0 = blocked. Cytochrome P450 2C9 (Homo sapiens), P11712;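 active = activation factor of 2 or more for CYP2C9 at a 5 µM dose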
CYP2C19 inhib: blockers of cytochrome P450 2C19 activity – biochemical, luminescence, ADME assay, primary screen | P33261 | CYP2C19 Supersomes, luciferin-H EGE luminescence, 30 min | inhibition, % at 5 µM | 96,000 tested, 21% active;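 active = CYP2C19 inhibition above a set limit at 5 µM in the primary screen, cut at about 50% in these data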
A number is an active result. Rows were chosen to be rich in hits. Some 29% of all compounds tested hit in one or more screens of this group.

Results for COc1ccc(N2C(=O)CCC2(C#N)c2ccc(OC)cc2)cc1 (stereo unspecified) ?
Ecoli WT expand: inactive; CYP2C9 inh: inactive; CYP2C19 act: inactive; CYP2C9 activ: inactive; CYP2C19 inhib: 66

How did O=S(=O)(NCCc1ccncc1)c1ccc(Br)cc1 do in these assays?
Ecoli WT expand: inactive; CYP2C9 inh: 97.5; CYP2C19 act: inactive; CYP2C9 activ: inactive; CYP2C19 inhib: 99.7

How did Cc1nn(-c2ccccc2)c2nc(-c3ccco3)cc(C(=O)O)c12 do in these assays?
Ecoli WT expand: inactive; CYP2C9 inh: inactive; Ecoli tolC: inactive; CYP2C19 act: inactive; CYP2C9 activ: inactive; CYP2C19 inhib: inactive

What do the screens show for `COc1ccc2c(=O)c(C(=O)NCCc3ccc(OC)c(OC)c3)c[nH]c2c1`?
Ecoli WT expand: inactive; CYP2C9 inh: 54; Ecoli tolC: inactive; CYP2C19 act: inactive; CYP2C9 activ: inactive; CYP2C19 inhib: inactive

Results for Cc1ccc(-c2csc(N3CCC(C(N)=O)(N4CCCCC4)CC3)n2)cc1 ?
Ecoli WT expand: inactive; CYP2C9 inh: inactive; Ecoli tolC: inactive; CYP2C19 act: inactive; CYP2C9 activ: inactive; CYP2C19 inhib: inactive

How did Cc1cc2ncn(C(=O)N3CCOCC3)c2cc1C do in these assays?
Ecoli WT expand: inactive; CYP2C9 inh: inactive; Ecoli tolC: inactive; CYP2C19 act: inactive; CYP2C9 activ: inactive; CYP2C19 inhib: inactive

How did CSc1nc(-c2ccccc2)nc2[nH]ccc(=O)c12 do in these assays?
Ecoli tolC: inactive

Results for CCn1c(=O)c(C(=O)CN2CCCc3ccccc32)c(N)n(Cc2ccccc2)c1=O ?
Ecoli WT expand: inactive; CYP2C9 inh: 93.1; Ecoli tolC: inactive; CYP2C19 act: inactive; CYP2C9 activ: inactive; CYP2C19 inhib: 81.3

Results for Clc1cccc(N2CCN(CCNc3nc4ccccc4n4cnnc34)CC2)c1 ?
Ecoli WT expand: inactive; CYP2C9 inh: inactive; Ecoli tolC: inactive; CYP2C19 act: inactive; CYP2C9 activ: inactive; CYP2C19 inhib: inactive

What do the screens show for `C=C(C)COc1ccc(-c2nc(N)ncc2-c2ccc(OC)cc2)c(O)c1`?
Ecoli WT expand: inactive; CYP2C9 inh: 52; Ecoli tolC: 86; CYP2C19 act: inactive; CYP2C9 activ: inactive; CYP2C19 inhib: inactive

How did Cc1c(C(=O)OC(C)C)sc(NC(=O)C2CCCO2)c1C(=O)OC(C)C (stereo unspecified) do in these assays?
Ecoli WT expand: inactive; CYP2C9 inh: 76; CYP2C19 act: inactive; CYP2C9 activ: inactive; CYP2C19 inhib: 69

How did C=CCNC(=O)C(C#N)c1nc2ccccc2nc1N1CCN(Cc2ccccc2)CC1 (stereo unspecified) do in these assays?
Ecoli WT expand: inactive; CYP2C9 inh: inactive; Ecoli tolC: inactive; CYP2C19 act: inactive; CYP2C9 activ: inactive; CYP2C19 inhib: inactive

Results for O=C(CCCn1c(=S)[nH]c2cc3c(cc2c1=O)OCO3)N1CCN(c2ccc(F)cc2)CC1 ?
Ecoli WT expand: inactive; CYP2C9 inh: 72; Ecoli tolC: inactive; CYP2C19 act: inactive; CYP2C9 activ: inactive; CYP2C19 inhib: inactive

How did N#Cc1nc(-c2cccs2)oc1NCCN1CCOCC1 do in these assays?
Ecoli WT expand: inactive; CYP2C9 inh: inactive; Ecoli tolC: inactive; CYP2C19 act: inactive; CYP2C9 activ: inactive; CYP2C19 inhib: inactive

How did CC1=NN(C(=O)c2ccc(C)cc2)C(O)(C(F)(F)OC(F)(F)F)C1 (stereo unspecified) do in these assays?
Ecoli WT expand: inactive; CYP2C9 inh: inactive; CYP2C19 act: inactive; CYP2C9 activ: inactive; CYP2C19 inhib: inactive

What do the screens show for `COc1ccc(C(=O)N2CCN(C(=O)c3cc(OC)c(OC)c(OC)c3)CC2)cc1`?
Ecoli WT expand: inactive; CYP2C9 inh: inactive; Ecoli tolC: inactive; CYP2C19 act: inactive; CYP2C9 activ: inactive; CYP2C19 inhib: inactive

How did O=C(CN1CCCCCC1)N1c2ccccc2C=Cc2ccccc21 do in these assays?
Ecoli WT expand: inactive; CYP2C9 inh: inactive; CYP2C19 act: inactive; CYP2C9 activ: inactive; CYP2C19 inhib: 51

Results for Cc1noc(C)c1COC(=O)CCC(=O)c1ccc(F)cc1 ?
Ecoli WT expand: inactive; CYP2C9 inh: inactive; Ecoli tolC: inactive; CYP2C19 act: inactive; CYP2C9 activ: inactive; CYP2C19 inhib: inactive

What do the screens show for `COc1ccc(NS(=O)(=O)c2cc(-c3nnnn3C)ccc2OC)cc1`?
Ecoli WT expand: inactive; CYP2C9 inh: inactive; Ecoli tolC: inactive; CYP2C19 act: inactive; CYP2C9 activ: inactive; CYP2C19 inhib: inactive

How did COc1ccc(NCc2cc3cc(OC)ccc3[nH]c2=O)cc1 do in these assays?
Ecoli WT expand: inactive; CYP2C9 inh: inactive; Ecoli tolC: inactive; CYP2C19 act: inactive; CYP2C9 activ: inactive; CYP2C19 inhib: 52

What do the screens show for `Nc1nc2n(n1)C(c1ccc(F)cc1)CC(c1ccc(F)cc1)N2` (stereo unspecified)?
Ecoli WT expand: inactive; CYP2C9 inh: inactive; Ecoli tolC: inactive; CYP2C19 act: inactive; CYP2C9 activ: inactive; CYP2C19 inhib: 71

How did CS(=O)(=O)N(CC(=O)NC1CC1)c1cccc(F)c1 do in these assays?
Ecoli WT expand: inactive; CYP2C9 inh: inactive; Ecoli tolC: inactive; CYP2C19 act: inactive; CYP2C9 activ: inactive; CYP2C19 inhib: 88

Results for CC(C)CCOCc1nc2sc3c(c2c(=O)[nH]1)CCC(C)C3 (stereo unspecified) ?
Ecoli WT expand: inactive; CYP2C9 inh: 71.9; CYP2C19 act: inactive; CYP2C9 activ: inactive; CYP2C19 inhib: 54.2

Results for Cc1c(O)nc(SC2CC(=O)N(c3ccccc3)C2=O)[nH]c1=O (stereo unspecified) ?
Ecoli WT expand: inactive; CYP2C9 inh: inactive; Ecoli tolC: inactive; CYP2C19 act: inactive; CYP2C9 activ: inactive; CYP2C19 inhib: inactive

Results for CCc1ccccc1N1C[C@@]23C=C[C@@H](O2)C(C(=O)OCC(C)C)[C@H]3C1=O (stereo partly specified) ?
Ecoli WT expand: inactive; CYP2C9 inh: inactive; Ecoli tolC: inactive; CYP2C19 act: inactive; CYP2C9 activ: inactive; CYP2C19 inhib: inactive

What do the screens show for `O=C(COc1cnc2ccccc2n1)NCCC1=CCCCC1`?
Ecoli WT expand: inactive; CYP2C9 inh: inactive; Ecoli tolC: inactive; CYP2C19 act: inactive; CYP2C9 activ: inactive; CYP2C19 inhib: 55

Results for COc1cccc(-n2nc(C(=O)O)c3ccccc3c2=O)c1 ?
Ecoli WT expand: inactive; CYP2C9 inh: inactive; Ecoli tolC: inactive; CYP2C19 act: inactive; CYP2C9 activ: inactive; CYP2C19 inhib: 50

How did Cc1nn(C(=O)c2cccs2)c(N)c1-c1ccccc1 do in these assays?
Ecoli WT expand: inactive; CYP2C9 inh: inactive; Ecoli tolC: inactive; CYP2C19 act: inactive; CYP2C9 activ: inactive; CYP2C19 inhib: inactive

Results for COc1ccc(C2CC2/C(=N/OC(=O)c2cccs2)c2ccccc2)cc1 (stereo unspecified) ?
Ecoli WT expand: inactive; CYP2C9 inh: 94; CYP2C19 act: inactive; CYP2C9 activ: inactive; CYP2C19 inhib: 71

What do the screens show for `Clc1ccc(-c2cc(CSc3cccc(Cl)c3)on2)cc1`?
Ecoli WT expand: inactive; CYP2C9 inh: inactive; CYP2C19 act: inactive; CYP2C9 activ: inactive; CYP2C19 inhib: 75

How did COC(=O)C(NC(C)=O)(Nc1ccccn1)C(F)(F)F (stereo unspecified) do in these assays?
Ecoli WT expand: inactive; CYP2C9 inh: 50.3; Ecoli tolC: inactive; CYP2C19 act: inactive; CYP2C9 activ: inactive; CYP2C19 inhib: inactive
